Activity calls are given as the source filed them. No cut-off for these calls is given here.

Data set [1] has as its target T1, Melanin-concentrating hormone receptor 1 (Homo sapiens, UniProt Q99705). Description: Antagonist activity at human MCHR1 expressed in CHO cells assessed as inhibition of MCH-induced intracellular calcium release by FLIPR assay. It counts as functional, cell-based. In a few lines:
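Agonist-induced intracellular calcium release measured by FLIPR in CHO cells stably expressing human MCH1R; antagonism taken as inhibition of the MCH-evoked signal.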

Data set [2] has as its target T1, Melanin-concentrating hormone receptor 1. Nature of the data set: Displacement of [125I]MCH from human MCHR1 expressed in CHO cells by competition binding assay. Type of data set: cell-based. Summed up:
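Competition binding against [¹²⁵I]-MCH radioligand on membranes from CHO cells expressing human MCH1R; IC50 values are means of two experiments.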
In general terms: In a radioligand displacement assay an active substance lowers the binding of a labelled ligand.

A short description of data set [3]: Ratio of drug level in brain to plasma in Sprague-Dawley rat plasma at 10 mg/kg, po after 2 hrs. More on the design: dose 10 mg/kg, route oral. It counts as ADME, organism-based.
Data set [4] relates to Mus musculus. Nature of the data set: Suppression of spontaneous food intake in diet-induced obese C57BL/6 mouse model at 30 mg/kg, po after 24 hrs. Type of data set: functional. Summed up: (§1)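 Established DIO mice on high-fat diet given a single oral dose (3, 10, 30 mg/kg) 1–2 h before dark onset, after recording daily intake and body weight; food intake measured 24 h post-dose versus vehicle group.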

Data set [5] deals with Mus musculus. Nature of the data set: Antiobese effect in diet-induced obese C57BL/6 mouse model assessed as loss of body weight at 10 mg/kg, po QD for 1.5 months. It counts as functional. Summed up: (§2)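 Established high-fat-fed DIO mice dosed orally once daily at 3, 10 or 30 mg/kg for 1.5 months, each dose given 1–2 h before dark period after daily food intake and body weight recording; body weight change at end of treatment versus vehicle controls, mean ± SEM.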

For data set [6], the system named is Mus musculus. Nature of the data set: Suppression of spontaneous food intake in diet-induced obese C57BL/6 mouse model treated orally after 24 hrs. Type of data set: functional, organism-based. Summed up:
as §1

The next data set deals with Brain. Nature of the data set: Drug level in Sprague-Dawley rat brain measured per gram of tissue at 10 mg/kg, po after 2 hrs. Type of data set: ADME, organism-based. On the set-up: dose 10 mg/kg, route oral. The settings on record: in vivo.
The nature of data set [7]: Drug level in Sprague-Dawley rat cerebrospinal fluid at 10 mg/kg, po after 2 hrs. Type of data set: ADME, organism-based. On the set-up: dose 10 mg/kg, route oral. The settings on record: read-out: Drug uptake.
Data set [8] deals with Mus musculus. Description: Antiobese effect in diet-induced obese C57BL/6 mouse model assessed as loss of body weight at 3 mg/kg, po QD for 1.5 months. It counts as functional. Summed up: as §2
Data set [9] concerns Mus musculus. Nature of the data set: Antiobese effect in diet-induced obese C57BL/6 mouse model assessed as loss of body weight at 30 mg/kg, po QD for 1.5 months. Type of data set: functional. In a few lines: as §2
Data set [10] has as its system Mus musculus. Description: Suppression of spontaneous food intake in diet-induced obese C57BL/6 mouse model at 10 mg/kg, po after 24 hrs. It counts as functional. Summed up:
as §1

Data set [11] deals with Mus musculus. Nature of the data set: Suppression of spontaneous food intake in diet-induced obese C57BL/6 mouse model at 3 mg/kg, po after 24 hrs. It counts as functional. Summed up: as §1
Data set [12] in a line: Drug level in Sprague-Dawley rat plasma at 10 mg/kg, po after 2 hrs. Type of data set: ADME, organism-based. On the set-up: dose 10 mg/kg, route oral. The settings on record: read-out: Drug uptake.
In data set [13] the test system is Mus musculus. Nature of the data set: Suppression of spontaneous food intake in diet-induced obese C57BL/6 mouse model treated orally chronic administration QD for 1.5 months after 24 hrs. It counts as functional, organism-based.
Data set [14] has as its target Voltage-gated inwardly rectifying potassium channel KCNH2 (Homo sapiens, UniProt Q12809). Nature of the data set: Displacement of [35S]N-[(4R)-10-[(2R)-6-cyano-1,2,3,4-tetrahydro-2-naphthyl]-3,4-dihydro-4-hydroxyspiro[2H-1-benzopyran-2,40-piperidin]-6-yl]methanesulfonamide from human ERG expressed in HEK293 cells.

T1 sequence (Q99705 whole entry): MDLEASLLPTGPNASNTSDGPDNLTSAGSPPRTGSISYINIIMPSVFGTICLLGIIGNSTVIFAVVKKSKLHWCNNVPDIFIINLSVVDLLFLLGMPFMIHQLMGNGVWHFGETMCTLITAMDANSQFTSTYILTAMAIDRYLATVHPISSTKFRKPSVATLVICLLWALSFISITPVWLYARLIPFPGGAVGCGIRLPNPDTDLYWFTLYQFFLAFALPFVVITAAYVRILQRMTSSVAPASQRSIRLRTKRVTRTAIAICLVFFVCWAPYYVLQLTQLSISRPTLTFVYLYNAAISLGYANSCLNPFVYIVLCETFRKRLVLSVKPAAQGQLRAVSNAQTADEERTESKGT
Chain of Voltage-gated inwardly rectifying potassium channel KCNH2 (Q12809 whole entry): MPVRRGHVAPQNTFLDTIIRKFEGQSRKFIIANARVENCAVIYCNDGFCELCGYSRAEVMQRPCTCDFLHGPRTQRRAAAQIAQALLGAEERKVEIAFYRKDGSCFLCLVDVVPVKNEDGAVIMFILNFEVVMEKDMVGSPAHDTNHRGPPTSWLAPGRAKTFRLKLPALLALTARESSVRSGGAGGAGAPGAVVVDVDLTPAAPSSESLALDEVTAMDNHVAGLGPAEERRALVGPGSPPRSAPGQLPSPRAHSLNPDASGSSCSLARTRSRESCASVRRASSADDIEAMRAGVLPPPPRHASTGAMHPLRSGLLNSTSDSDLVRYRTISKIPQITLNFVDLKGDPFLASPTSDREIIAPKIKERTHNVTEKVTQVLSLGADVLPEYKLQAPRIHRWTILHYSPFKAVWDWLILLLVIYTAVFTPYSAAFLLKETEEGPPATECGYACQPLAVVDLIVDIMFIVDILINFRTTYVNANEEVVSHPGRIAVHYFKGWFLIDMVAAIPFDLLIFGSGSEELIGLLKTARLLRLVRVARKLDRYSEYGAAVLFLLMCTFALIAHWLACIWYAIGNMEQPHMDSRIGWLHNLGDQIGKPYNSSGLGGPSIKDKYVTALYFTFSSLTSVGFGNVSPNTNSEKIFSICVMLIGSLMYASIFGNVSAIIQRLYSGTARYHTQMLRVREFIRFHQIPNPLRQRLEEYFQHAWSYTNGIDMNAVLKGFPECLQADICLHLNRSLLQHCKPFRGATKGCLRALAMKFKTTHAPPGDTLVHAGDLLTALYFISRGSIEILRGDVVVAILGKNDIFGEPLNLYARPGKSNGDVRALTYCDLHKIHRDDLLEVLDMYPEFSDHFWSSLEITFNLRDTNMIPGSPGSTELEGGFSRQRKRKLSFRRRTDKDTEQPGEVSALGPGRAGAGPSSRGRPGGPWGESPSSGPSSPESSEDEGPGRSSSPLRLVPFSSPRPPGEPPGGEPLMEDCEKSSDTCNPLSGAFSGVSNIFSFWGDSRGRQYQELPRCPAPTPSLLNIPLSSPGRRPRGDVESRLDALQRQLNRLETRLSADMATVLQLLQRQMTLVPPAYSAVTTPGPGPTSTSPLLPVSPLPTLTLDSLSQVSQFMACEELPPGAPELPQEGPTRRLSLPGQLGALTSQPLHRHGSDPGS

By IC50 is commonly meant the concentration that inhibits the measured activity by half. `O=c1cc(OCc2cccc(F)c2)ccn1-c1ccc(OCCN2CCCC2)cc1`: the IC50 in data set [1] was 22 nM; in [2] it was 5.9 nM.
What is called Kp is tissue or fluid exposure divided by exposure in the circulation. Turning to `O=c1cc(OCc2ccc(F)cc2)ccn1-c1ccc(OCCN2CCCC2)cc1`, the Kp at 2 h in data set [3] was 2.4. Further, the Activity is 19% in the data set on Mus musculus [4]; 11% in the data set with Mus musculus [5]; “Dose-dependent effect” in the data set on Mus musculus [6]; 4% in the data set on Mus musculus [8]; 21% in the data set with Mus musculus [9]; 13% in the data set with Mus musculus [10]. For the same compound, the Activity in the data set on Mus musculus [11] is 6%; in the data set with Mus musculus [13] it was “Dose-dependent effect”. For the same compound, the Drug uptake with Brain was determined as 2.4 nmol/g. Moreover, the concentration at 2 h turned out to be 55 nM in data set [7] and 1000 nM in data set [12]. Also, the 50% inhibitory concentration (IC50) in data set [1] came out at 23 nM.
`CCN(CC)CCN(C(=O)OC)c1ccc(-n2ccc(OCc3ccccc3)cc2=O)cc1`: in [2], the IC50 is greater than 1000 nM.
For `CC(C)N(CCOc1ccc(-n2ccc(OCc3ccccc3)cc2=O)cc1)C(C)C`, the figures for the IC50 in data set [1] and in data set [2] were 22 nM and 5.1 nM, respectively.
Regarding `CCN(CC)CCN(C)c1ccc(-n2ccc(OCc3ccccc3)cc2=O)cc1`, the IC50 came to 1700 nM in data set [14] and 16 nM in data set [2].
In the case of `O=c1cc(OCc2ccc(C(F)(F)F)cc2)ccn1-c1ccc(OCCN2CCCC2)cc1`, the values for the IC50 in [1] and in data set [2] were 49 nM and 6.7 nM, respectively.
`CN(C)CCOc1ccc(-n2ccc(OCc3ccccc3)cc2=O)cc1`: the IC50 in data set [1] was 18 nM; in [14], greater than 10000 nM.
As for `CN1CCC(Oc2ccc(-n3ccc(OCc4ccccc4)cc3=O)cc2)C1` (stereo not given), the 50% inhibitory concentration (IC50) was greater than 10000 nM in data set [14] and 18 nM in [2].
Consider `O=c1cc(OCc2ccccc2)ccn1-c1ccc(OCCN2CCOCC2)cc1`, for which the 50% inhibitory concentration (IC50) is 34 nM in data set [1], greater than 10000 nM in [14] and 24 nM in data set [2].
The corresponding values for `CCN(CC)CCOc1ccc(-n2ccc(OCc3ccccc3)cc2=O)cc1` are 24 nM, 9800 nM and 6.6 nM.
The compound `CC(CN(C)C)Oc1ccc(-n2ccc(OCc3ccccc3)cc2=O)cc1` (stereo not given) showed an IC50 in data set [2] of 51 nM.
On the same count and under the same terms, under `O=c1cc(OCc2ccc(-c3ccccc3)cc2)ccn1-c1ccc(OCCN2CCCC2)cc1` stands 640 nM.
On to `O=c1cc(OCc2ccc3ccccc3c2)ccn1-c1ccc(OCCN2CCCC2)cc1`, for which the concentration for half-maximal inhibition (IC50) in data set [1] stood at 175 nM; in [2], 7.7 nM.
Turning to `CN(C)CC1CCc2cc(NC(=O)c3ccc(-c4ccc(F)cc4)cc3)ccc2C1` (stereo not given), the result with Mus musculus [4] was Active.
As for `O=c1cc(OCc2ccccc2F)ccn1-c1ccc(OCCN2CCCC2)cc1`, the concentration for half-maximal inhibition (IC50) in data set [1] was 30 nM; in data set [14] it was 4300 nM; in data set [2], 8.7 nM.
Consider `O=c1cc(OCc2ccc(Cl)cc2)ccn1-c1ccc(OCCN2CCCC2)cc1`, for which the partition ratio (Kp) at 2 h in data set [3] came out at 3.6. In the data set with Brain, this compound yielded a Drug uptake of 1.67 nmol/g. Moreover, the values for the concentration at 2 h in data set [7] and in [12] were 10 nM and 470 nM, respectively. The IC50 in data set [1] came to 17 nM; in data set [2], 1.4 nM.
Compound `CN(C)CC(C)(C)Oc1ccc(-n2ccc(OCc3ccccc3)cc2=O)cc1` had an IC50 in [2] of 180 nM.
As to `COc1ccc(COc2ccn(-c3ccc(OCCN4CCCC4)cc3)c(=O)c2)cc1`, in data set [1], the IC50 worked out at 11 nM.
Turning to `CN1CCCCC1COc1ccc(-n2ccc(OCc3ccccc3)cc2=O)cc1` (stereo not given), the IC50 in data set [2] came out at 18 nM.
As for `O=c1cc(OCc2ccccc2)ccn1-c1ccc(OCCN2CCCCC2)cc1`, the concentration ratio (Kp) at 2 h in data set [3] was 3.8. Besides, in the data set on Brain, the Drug uptake amounted to 0.76 nmol/g. For the same compound, in data set [1], the IC50 turned out to be 19 nM. In addition, in data set [12], the concentration at 2 h is 200 nM.
In [2], `O=c1cc(OCc2ccccc2Cl)ccn1-c1ccc(OCCN2CCCC2)cc1` had an IC50 of 12 nM.
The same measure, in the same setting: the figure for `O=c1cc(OCCOc2ccc(F)cc2)ccn1-c1ccc(OCCN2CCCC2)cc1` is 150 nM; for `O=c1cc(OCCc2ccc(F)cc2)ccn1-c1ccc(OCCN2CCCC2)cc1` it is 650 nM.
For the compound `CN1CCCC1COc1ccc(-n2ccc(OCc3ccccc3)cc2=O)cc1` (stereo not given), the IC50 in [1] was 23 nM; in [2], 12 nM.
`O=c1cc(Oc2ccc(F)cc2)ccn1-c1ccc(OCCN2CCCCC2)cc1`: the IC50 in [2] is greater than 1000 nM.
On to `O=c1cc(-c2ccc(F)cc2)ccn1-c1ccc(OCCN2CCCCC2)cc1`, for which the IC50 in [2] is greater than 1000 nM.

Source of the values: ChEMBL document CHEMBL1641472, “Discovery of novel phenylpyridone derivatives as potent and selective MCH1R antagonists” (Bioorg Med Chem, 2011).
